Legend:
Mus musculus [1] = test: Number of Plasmodium berghei infected mice cured after administration of 640 mg/kg; assay type: functional
Plasmodium falciparum [2] = test: In vitro inhibition of hematin polymerization in Plasmodium falciparum; assay type: functional
Mus musculus [3] = test: Number of Plasmodium berghei infected mice died on day 13 at 40 mg/kg; assay type: functional
Method in brief: (§1)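 Male mice infected with drug-sensitive P. berghei KBG 173; single subcutaneous dose given 3 days postinfection, five mice per dose; survival followed, with cure (C) meaning survival to 60 days postinfection and deaths 0–2 days after treatment scored as toxicity (T).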

Plasmodium falciparum [4] = test: In vitro antimalarial activity against chloroquine-resistant Plasmodium falciparum W2; assay type: functional, organism-based
Mus musculus [5] = test: Number of Plasmodium berghei infected mice cured after administration of 160 mg/kg dose; assay type: functional
Plasmodium falciparum [6] = test: Antimalarial activity against Plasmodium falciparum D6 in vitro.; assay type: functional, organism-based
Mus musculus [7] = test: (§2) Number of Plasmodium berghei infected mice died on day 8 at 160 mg/kg; assay type: functional; method in brief: as §1
Mus musculus [8] = test: (§3) Number of Plasmodium berghei infected mice died on day 7 at 40 mg/kg; assay type: functional; method in brief: as §1
Mus musculus [9] = test: Number of Plasmodium berghei infected mice died on day 9 at 40 mg/kg; assay type: functional
Mus musculus [10] = test: Number of Plasmodium berghei infected mice died on day 9 at 160 mg/kg; assay type: functional; method in brief: as §1
Mus musculus [11] = test: as §2; assay type: functional; remark: listed apart in the source
Mus musculus [12] = test: Number of Plasmodium berghei infected mice died on day 24 at 640 mg/kg; assay type: functional; method in brief: as §1
Mus musculus [13] = test: Number of Plasmodium berghei infected mice died on day 8 at 40 mg/kg; assay type: functional; method in brief: as §1
Mus musculus [14] = test: Number of Plasmodium berghei infected mice died on day 29 at 640 mg/kg; assay type: functional; method in brief: as §1
Mus musculus [15] = test: Number of Plasmodium berghei infected mice died on day 13 at 640 mg/kg; assay type: functional; method in brief: as §1
Plasmodium falciparum [16] = test: Inhibition of hematin polymerization in Plasmodium falciparum; assay type: functional
Mus musculus [17] = test: Number of Plasmodium berghei infected mice died on day 10 at 40 mg/kg; assay type: functional; method in brief: as §1
Mus musculus [18] = test: as §3; assay type: functional; remark: listed apart in the source
Mus musculus [19] = test: Number of Plasmodium berghei infected mice died on day 14 at 640 mg/kg; assay type: functional; method in brief: as §1
Mus musculus [20] = test: Number of Plasmodium berghei infected mice died on day 10 at 160 mg/kg; assay type: functional; method in brief: as §1
Mus musculus [21] = test: Number of Plasmodium berghei infected mice died on day 18 at 160 mg/kg; assay type: functional; method in brief: as §1
Mus musculus [22] = test: Number of Plasmodium berghei infected mice died on day 16 at 640 mg/kg; assay type: functional; method in brief: as §1
Mus musculus [23] = test: Number of Plasmodium berghei infected mice died on day 11 at 40 mg/kg; assay type: functional; method in brief: as §1
Mus musculus [24] = test: (§4) Number of Plasmodium berghei infected mice died on day 12 at 640 mg/kg; assay type: functional
Mus musculus [25] = test: Number of Plasmodium berghei infected mice died on day 33 at 640 mg/kg; assay type: functional; method in brief: as §1
Mus musculus [26] = test: Number of Plasmodium berghei infected mice died on day 13 at 160 mg/kg; assay type: functional; method in brief: as §1
Mus musculus [27] = test: Number of Plasmodium berghei infected mice cured after administration of the dose 640 mg/kg; assay type: functional; method in brief: as §1
Mus musculus [28] = test: Number of Plasmodium berghei infected mice died on day 16 at 160 mg/kg; assay type: functional; method in brief: as §1
Mus musculus [29] = test: (§5) Number of Plasmodium berghei infected mice died on day 6 at 40 mg/kg; assay type: functional; method in brief: as §1
Mus musculus [30] = test: Number of Plasmodium berghei infected mice died on day 7 at 640 mg/kg; assay type: functional; method in brief: as §1
Mus musculus [31] = test: Number of Plasmodium berghei infected mice died on day 7 at 160 mg/kg; assay type: functional; method in brief: as §1
Mus musculus [32] = test: (§6) Number of Plasmodium berghei infected mice died on day 6 at 160 mg/kg; assay type: functional; method in brief: as §1
Mus musculus [33] = test: Number of Plasmodium berghei infected mice died on day 19 at 640 mg/kg; assay type: functional; method in brief: as §1
Mus musculus [34] = test: Number of Plasmodium berghei infected mice cured after administration of a compound dose 640 mg/kg; assay type: functional
Mus musculus [35] = test: Number of Plasmodium berghei infected mice died on day 12 at 160 mg/kg; assay type: functional; method in brief: as §1
Mus musculus [36] = test: Number of Plasmodium berghei infected mice died on day 14 at 160 mg/kg; assay type: functional; method in brief: as §1
Mus musculus [37] = test: as §6; assay type: functional; remark: listed apart in the source
Mus musculus [38] = test: Number of Plasmodium berghei infected mice died on day 6 at 640 mg/kg; assay type: functional
Mus musculus [39] = test: as §5; assay type: functional; remark: listed apart in the source
Mus musculus [40] = test: Number of Plasmodium berghei infected mice died on day 12 at 40 mg/kg; assay type: functional; method in brief: as §1
Mus musculus [41] = test: Number of Plasmodium berghei infected mice died on day 20 at 640 mg/kg; assay type: functional; method in brief: as §1
Mus musculus [42] = test: Number of Plasmodium berghei infected mice died on day 17 at 160 mg/kg; assay type: functional; method in brief: as §1
Mus musculus [43] = test: Number of Plasmodium berghei infected mice died on day 22 at 640 mg/kg; assay type: functional; method in brief: as §1
Mus musculus [44] = test: Number of Plasmodium berghei infected mice died on day 18 at 640 mg/kg; assay type: functional; method in brief: as §1
Mus musculus [45] = test: Number of Plasmodium berghei infected mice died at 160 mg/kg; Curative; assay type: functional; method in brief: as §1
Mus musculus [46] = test: Number of Plasmodium berghei infected mice died at 640 mg/kg; Curative; assay type: functional; method in brief: as §1
Mus musculus [47] = test: Number of Plasmodium berghei infected mice died on day 26 at 160 mg/kg; assay type: functional; method in brief: as §1
Mus musculus [48] = test: Number of Plasmodium berghei infected mice died on day 11 at 160 mg/kg; assay type: functional
Mus musculus [49] = test: as §4; assay type: functional; method in brief: as §1; remark: listed apart in the source
Mus musculus [50] = test: Number of Plasmodium berghei infected mice died on day 25 at 640 mg/kg; assay type: functional; method in brief: as §1
Mus musculus [51] = test: Number of Plasmodium berghei infected mice died on day 16 at 40 mg/kg; assay type: functional; method in brief: as §1
Mus musculus [52] = test: Number of Plasmodium berghei infected mice died on day 23 at 160 mg/kg; assay type: functional; method in brief: as §1
Mus musculus [53] = test: Number of Plasmodium berghei infected mice died at 40 mg/kg; Curative; assay type: functional; method in brief: as §1
Mus musculus [54] = test: Number of Plasmodium berghei infected mice died on day 20 at 160 mg/kg; assay type: functional; method in brief: as §1
Mus musculus [55] = test: Number of Plasmodium berghei infected mice died at 640 mg/kg; Toxic; assay type: functional; method in brief: as §1
Mus musculus [56] = test: Number of Plasmodium berghei infected mice died on day 15 at 40 mg/kg; assay type: functional; method in brief: as §1
Mus musculus [57] = test: Number of Plasmodium berghei infected mice died on day 14 at 40 mg/kg; assay type: functional; method in brief: as §1

Clc1ccc2c(NCCOCCOCCNc3ccnc4cc(Cl)ccc34)ccnc2c1
Number (Mus musculus [1]): 1 | IC50 (Plasmodium falciparum [2]): 15 µM | Number (Mus musculus [3]): 1 | IC50 (Plasmodium falciparum [4]): 0.0099 µM | Number (Mus musculus [5]): 1 | IC50 (Plasmodium falciparum [6]): 0.0025 µM | Number (Mus musculus [7]): 3 | Number (Mus musculus [8]): 2 | Number (Mus musculus [9]): 2

Clc1ccc2c(NCCOCCNc3ccnc4cc(Cl)ccc34)ccnc2c1
Number (Mus musculus [10]): 2 | Number (Mus musculus [11]): 1 | Number (Mus musculus [12]): 1 | IC50 (Plasmodium falciparum [4]): 0.089 µM | Number (Mus musculus [13]): 3 | IC50 (Plasmodium falciparum [6]): 0.016 µM | Number (Mus musculus [14]): 1 | Number (Mus musculus [15]): 2 | IC50 (Plasmodium falciparum [16]): 20 µM | Number (Mus musculus [17]): 1 | Number (Mus musculus [18]): 1 | Number (Mus musculus [19]): 1 | Number (Mus musculus [20]): 1 | Number (Mus musculus [21]): 1

CN(CCCNc1ccnc2cc(Cl)ccc12)CCCNc1ccnc2cc(Cl)ccc12
Number (Mus musculus [22]): 1 | Number (Mus musculus [23]): 1 | IC50 (Plasmodium falciparum [4]): 0.0028 µM | Number (Mus musculus [13]): 2 | Number (Mus musculus [24]): 1 | IC50 (Plasmodium falciparum [6]): 0.0059 µM | Number (Mus musculus [15]): 1 | Number (Mus musculus [25]): 1 | IC50 (Plasmodium falciparum [16]): 8 µM | Number (Mus musculus [19]): 1 | Number (Mus musculus [21]): 2 | Number (Mus musculus [9]): 2 | Number (Mus musculus [26]): 3

Clc1ccc2c(N3CCN(CN4CCN(c5ccnc6cc(Cl)ccc56)CC4)CC3)ccnc2c1
Number (Mus musculus [10]): 3 | Number (Mus musculus [27]): 3 | IC50 (Plasmodium falciparum [2]): > 2500 µM | Number (Mus musculus [28]): 1 | IC50 (Plasmodium falciparum [4]): > 1 µM | IC50 (Plasmodium falciparum [6]): > 1 µM | Number (Mus musculus [29]): 1 | Number (Mus musculus [20]): 1 | Number (Mus musculus [8]): 4

Clc1ccc2c(NCCCCCCNCCCCCCNc3ccnc4cc(Cl)ccc34)ccnc2c1
IC50 (Plasmodium falciparum [2]): 7 µM | IC50 (Plasmodium falciparum [4]): 0.0054 µM | Number (Mus musculus [30]): 5 | IC50 (Plasmodium falciparum [6]): 0.011 µM | Number (Mus musculus [31]): 3 | Number (Mus musculus [29]): 4 | Number (Mus musculus [32]): 2 | Number (Mus musculus [8]): 1

Clc1ccc2c(NCCCOCCOCCOCCCNc3ccnc4cc(Cl)ccc34)ccnc2c1
IC50 (Plasmodium falciparum [2]): 20 µM | Number (Mus musculus [33]): 1 | Number (Mus musculus [23]): 1 | IC50 (Plasmodium falciparum [4]): 0.048 µM | Number (Mus musculus [13]): 1 | IC50 (Plasmodium falciparum [6]): 0.024 µM | Number (Mus musculus [34]): 3 | Number (Mus musculus [35]): 2 | Number (Mus musculus [19]): 1 | Number (Mus musculus [36]): 2 | Number (Mus musculus [9]): 3 | Number (Mus musculus [26]): 1

Clc1ccc2c(NCCCNCCNc3ccnc4cc(Cl)ccc34)ccnc2c1
Number (Mus musculus [37]): 5 | IC50 (Plasmodium falciparum [4]): 0.007 µM | Number (Mus musculus [38]): 5 | IC50 (Plasmodium falciparum [6]): 0.026 µM | IC50 (Plasmodium falciparum [16]): 16 µM | Number (Mus musculus [18]): 1 | Number (Mus musculus [39]): 4

Clc1ccc2c(NCCN3CCN(c4ccnc5cc(Cl)ccc45)CC3)ccnc2c1
Number (Mus musculus [40]): 1 | Number (Mus musculus [22]): 1 | Number (Mus musculus [41]): 1 | Number (Mus musculus [42]): 1 | Number (Mus musculus [3]): 2 | IC50 (Plasmodium falciparum [4]): 0.009 µM | Number (Mus musculus [13]): 1 | Number (Mus musculus [43]): 1 | IC50 (Plasmodium falciparum [6]): 0.0012 µM | Number (Mus musculus [44]): 1 | IC50 (Plasmodium falciparum [16]): 5 µM | Number (Mus musculus [45]): 1 | Number (Mus musculus [46]): 1 | Number (Mus musculus [36]): 1 | Number (Mus musculus [9]): 1 | Number (Mus musculus [26]): 3

Clc1ccc2c(NCCCOCCCCOCCCNc3ccnc4cc(Cl)ccc34)ccnc2c1
IC50 (Plasmodium falciparum [4]): 0.021 µM | Number (Mus musculus [13]): 1 | Number (Mus musculus [47]): 1 | IC50 (Plasmodium falciparum [6]): 0.022 µM | Number (Mus musculus [15]): 2 | IC50 (Plasmodium falciparum [16]): 19 µM | Number (Mus musculus [17]): 1 | Number (Mus musculus [35]): 1 | Number (Mus musculus [18]): 1 | Number (Mus musculus [48]): 1 | Number (Mus musculus [49]): 3 | Number (Mus musculus [20]): 2 | Number (Mus musculus [9]): 2

CCN(CC)CCCC(C)Nc1ccnc2cc(Cl)ccc12 (stereo not drawn) [CHLOROQUINE]
Number (Mus musculus [40]): 1 | Number (Mus musculus [50]): 1 | Number (Mus musculus [51]): 1 | Number (Mus musculus [28]): 1 | Number (Mus musculus [52]): 1 | Number (Mus musculus [53]): 1 | Number (Mus musculus [54]): 1 | Number (Mus musculus [55]): 3 | Number (Mus musculus [45]): 1 | Number (Mus musculus [56]): 1 | Number (Mus musculus [21]): 1 | Number (Mus musculus [57]): 2

From ChEMBL document CHEMBL1131162, “Bisquinolines. 2. Antimalarial N,N-bis(7-chloroquinolin-4-yl)heteroalkanediamines” (J Med Chem, 1998)
